The whole screen tested about 130,000 compounds, of which about 900 (0.69%) were called active. The sample as a whole holds a higher share of actives than the screen did. Values without a mark were called inactive.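 The calls were made as follows: active = inhibition above a set limit, placed 3 SD over the median of all compounds (cut at about 26% in these data); inactive = the rest.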

A short description of the assay: compounds extending yeast replicative lifespan, primary screen, S. cerevisiae, OD615 (AID 775).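 Also: 0% = nicotinamide-treated wells and 100% = cells grown without nicotinamide.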 The conditions noted are these: S. cerevisiae growth with nicotinamide, at 10 µM, active compounds read high, deaD strain in restrictive glucose medium. The method in brief:
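Test system: DeaD-strain S. cerevisiae / Buffer or medium: restrictive glucose medium / Also added: nicotinamide 1.5 mM / Doses: one concentration, 10 µM, DMSO 0.25% / Schedule: 48 h at 30 °C / Signal: OD615 measurement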
Take `Cc1cccc(OP(=O)(Nc2c(C)n(C)n(-c3ccccc3)c2=O)Oc2cccc(C)c2)c1`: the inhibition of the nicotinamide effect is 0%.
On to `Cc1ccc(-c2nnc(SCC(=O)N/N=C/c3cccs3)n2-c2ccc(C)cc2)cc1`, for which the inhibition of the nicotinamide effect was -1.13%.
In the case of `O=C1CCCC(O)=C1N=Nc1ccc2ncsc2c1` it was -3.17%; in that of `CN(c1ccccc1)S(=O)(=O)c1cccc(NC(=O)Cc2c(F)cccc2Cl)c1`, 1.53%; in that of `O=C(/C=C/Sc1ncn[nH]1)c1ccc(Cl)cc1`, 44.7% (active).
Consider `Cc1nnc(-c2ccc(Oc3ccc(C)c(C)c3)c([N+](=O)[O-])c2)o1`, for which the inhibition of the nicotinamide effect was -6.06%.
In the case of `CC(Sc1nc(-c2ccccc2)cc(C(F)(F)F)n1)C(=O)Nc1ccc2c(c1)OCO2` (configuration not stated) it was -1.2%.
With `CCCCSc1[nH]c(=O)c(C(=O)OCC)cc1C#N`, the inhibition of the nicotinamide effect was 35.7% (active).
In the case of `CC1(c2ccccc2)CC(C)(C)N(C(=O)c2cc([N+](=O)[O-])cc([N+](=O)[O-])c2)c2ccccc21` (configuration not stated) it was -0.09%.
In the case of `CC(C)Cc1nn2c(=O)cc(O)nc2s1`, the inhibition of the nicotinamide effect is 47.1% (active).
In the case of `O=C(N/N=C/c1ccccn1)C12CC3CC(CC(C3)C1)C2` it was 3.48%.
In the case of `O=C(COC(=O)c1cc(=O)[nH]c2ccccc12)Nc1nc(-c2cccc(Br)c2)cs1` it was -0.45%; in that of `COc1ccc(/C=C(/CC(=O)Nc2ccc(C)cc2)c2nc3ccccc3s2)cc1`, -0.84%; in that of `O=C(C(Cl)Cl)N1CCN(c2ccccn2)CC1`, 1.15%.
For `Cn1c(=O)c(C(=O)Nc2ncccn2)c(O)c2ccccc21`, the inhibition of the nicotinamide effect is -13.7%.
`COc1ccc(-n2c(=S)[nH]c3sc4c(c3c2=O)CCc2ccccc2-4)cc1`: the inhibition of the nicotinamide effect is 8.03%.
In the case of `CCN1CCN(C(c2cccnc2)c2cc(Cl)c3cccnc3c2O)CC1` (configuration not stated) it was 30.4% (active); in that of `O=C1CC(c2cccc(Cl)c2)CC(O)=C1C=Nc1ccccc1` (configuration not stated), -1.47%.
As for `O=C(COC(=O)/C=C/c1nc2ccccc2s1)Nc1ccccc1Oc1ccccc1`, the inhibition of the nicotinamide effect is -1.04%.
As to `Oc1ccc(Br)cc1C=Nc1ccc2[nH]ncc2c1`, the inhibition of the nicotinamide effect is 40.4% (active).
`COc1ccc(C(=O)NNS(=O)(=O)c2ccc(C)cc2)cc1`: the inhibition of the nicotinamide effect was 3.8%.
In the case of `CCn1ncc(CNC(=O)C2(C)CC2(Br)Br)c1C` (configuration not stated) it was 9.74%; in that of `Cc1cccc(N2Cc3ccccc3C2=NC(=O)c2ccc(Cl)nc2)c1`, 34.6% (active); in that of `COc1cc(OC)nc(S(C)(=O)=O)n1`, 2.39%.
Then `COc1ccccc1C1CC(=O)n2c(nc(-c3ccccc3)c2-c2ccccc2)S1` (configuration not stated), with 0.78%; and `CC12CN3CC(C)(CN(C1)C3c1ccc(Cl)cc1Cl)C2=O` (configuration not stated), with 30.1% (active).
In the case of `CC1CC(C)CN(S(=O)(=O)c2cccc(C(=O)N3C(=O)c4cccc(N)c4C3=O)c2)C1` (configuration not stated), the inhibition of the nicotinamide effect is 86.5% (active).
Turning to `Cc1ccc(S(=O)(=O)Nc2ccccc2CNc2c(C)n(C)n(-c3ccccc3)c2=O)cc1`, the inhibition of the nicotinamide effect is 43% (active).
In the case of `CCOC(=O)c1c(NC(=O)C2(C)Cc3ccccc3C(=O)O2)sc2c1CCCC2` (configuration not stated) it was 1.18%; in that of `COC(=O)c1ccccc1OCC(=O)N1CCN(c2ccc(Cl)cc2)CC1`, -19.3%.
`Cc1cccc(N2CCN(C(=O)c3cccc(S(=O)(=O)N4CCc5ccccc5C4)c3)CC2C)c1` (configuration not stated): the inhibition of the nicotinamide effect was 9.33%.
Then `O=C(N/N=C/c1coc2ccccc2c1=O)c1cc2ccccc2o1`, with 19.2%; and `CCCN1Cc2cccc(C(=O)Nc3ccc(S(=O)(=O)N4CCCCCC4)cc3)c2C1=O`, with -3.05%; and `O=C(/C=C/c1ccc([N+](=O)[O-])cc1)NCCSCc1ccco1`, with -1.15%.
Then `COc1ccc(C2C(C(=O)N3CCN(c4ccc(OC)cc4)CC3)c3ccccc3C(=O)N2C)cc1` (configuration not stated), with -6.01%.
Turning to `Cc1ccccc1NC(=O)c1ccccc1`, the inhibition of the nicotinamide effect was 43.2% (active).
On to `O=C(NCc1ccccc1Cl)C1CCC(CNc2c(N3CCCCC3)c(=O)c2=O)CC1` (configuration not stated), for which the inhibition of the nicotinamide effect was 3.91%.
In the case of `CCCCN(CC)C(=O)c1ccc2c(c1)OCO2` it was -2.79%; in that of `CCCN1C(=O)C(Cc2nc3ccccc3c(=O)n2-c2ccccc2)c2cc(C)ccc21` (configuration not stated), 38.7% (active); in that of `CCCc1cc(=O)[nH]c(SCc2cc(=O)oc3c(C)c(C)ccc23)n1`, 4.9%.
Then `CCCCN(C)c1ccc([N+](=O)[O-])cc1`, with 0.62%; and `COc1cccc(NC(=O)Cc2ccc(C)cc2)c1`, with -12.4%.
In the case of `O=c1nc2s/c(=C\c3ccco3)c(=O)n2nc1Cc1ccccc1` it was 26.9% (active); in that of `C/C(=N\c1nc2ccccc2n1C)c1cc(Cl)ccc1O`, -13.3%; in that of `CCCN1Cc2cccc(C(=O)NCc3ccccc3)c2C1=O`, -14.6%.
`CCCCCOc1ccc(/C=C/C(=O)NCCc2nc3ccccc3[nH]2)cc1OC`: the inhibition of the nicotinamide effect was 3.92%.
Turning to `CCn1c(NC(=O)c2nn(C)cc2Br)nc2ccccc21`, the inhibition of the nicotinamide effect was -7.14%.
`N#Cc1ccc(N2Cc3ccccc3/C2=N/C(=O)Nc2ccc(Cl)cc2)cc1`: the inhibition of the nicotinamide effect is -2.85%.
Then `CCOc1ccc(S(=O)(=O)N(CC(=O)O)c2ccccc2)cc1`, with -6.31%.
As for `Cc1nn(CC(=O)Nc2ccc(N(C)C)cc2)c(C)c1[N+](=O)[O-]`, the inhibition of the nicotinamide effect is -0.66%.
In the case of `CC(C)(C)c1ccc(C(=O)CSc2ncn[nH]2)cc1` it was -10.2%; in that of `O=C(Cc1ccccc1)NCc1ccc(F)cc1`, -0.44%; in that of `CC(C)CNC(=S)NC(=O)c1ccc(Cl)cc1`, -5.06%.
Then `COc1ccc(CC(=O)Nc2ccc3c(c2)CCC3)cc1S(=O)(=O)N1CCOCC1`, with 61% (active); and `NS(=O)(=O)c1ccc(CCNC(=S)Nc2ccc(S(N)(=O)=O)cc2)cc1`, with 1.53%; and `O=C(Cc1coc2ccc3ccccc3c12)NCc1cccs1`, with -1.99%.
Then `C/C(=N/NC(=O)CSc1ccccn1)c1ccc([N+](=O)[O-])cc1`, with 1.62%; and `CC(NC(=S)Nc1ccc(S(N)(=O)=O)cc1)c1ccc2c(c1)OCO2` (configuration not stated), with -4.33%.
Regarding `S=C(NCCc1ccccc1)NCC1CCCO1` (configuration not stated), the inhibition of the nicotinamide effect is 1.76%.
Then `CCOC(=O)C(C)Sc1nnc(CSc2nc3nc(C)cc(C)n3n2)o1` (configuration not stated), with -1.15%; and `O=C1Nc2cc(Cl)c(Cl)cc2N(O)N1c1cc(Cl)cc(Cl)c1`, with 110% (active); and `Cc1cc(C(=O)COc2ccccc2[N+](=O)[O-])c(C)n1-c1cccc(S(=O)(=O)N2CCOCC2)c1`, with 1.02%.
Take `COC(=O)c1ccc(/C=N\n2c(C)nnc2C)cc1`: the inhibition of the nicotinamide effect is 27.3% (active).
Then `O=C(NCCc1ccccc1)C1CCC(Cn2c(=O)c3ccccc3n(Cc3cccnc3)c2=O)CC1` (configuration not stated), with 0.76%; and `CCS(=O)(=O)Nc1cccc(-c2cc(-c3ccccc3)c3cc(C)ccc3n2)c1`, with 1.36%.
In the case of `COc1ccc(-n2c(C)cc(C(=O)COC(=O)c3cc(OC)c(OC)cc3NC(=O)c3cccs3)c2C)cc1` it was 1.08%.
Take `Oc1c(CN2CCN(c3ccc(F)cc3)CC2)cc(Cl)c2cccnc12`: the inhibition of the nicotinamide effect was -13.6%.
Consider `Cn1cccc1/C=C1\SC(=S)N(NC(=O)c2ccc(Cl)cc2)C1=O`, for which the inhibition of the nicotinamide effect is 3.79%.
Regarding `Cc1cc(=O)[nH]c(SCC(N)=O)c1C#N`, the inhibition of the nicotinamide effect was -13.6%.
For the compound `O=S(=O)(NCCSc1ccccn1)c1ccc(Cl)cc1`, the inhibition of the nicotinamide effect was 10.5%.
Then `CCc1ccc2c(c1)C(c1ccc([N+](=O)[O-])cc1)=NNC(c1ccccc1)=N2`, with -1.67%; and `COc1cc(OC)c(-n2cc(-c3ccc(Cl)cc3)[nH]c2=O)cc1Cl`, with -0.64%; and `S=C(Nc1cccc(Cl)c1)Nc1ccc2cn[nH]c2c1`, with 32.1% (active).
Regarding `Cc1ccccc1N/C(SCc1ccc(Cl)cc1)=C(/C#N)C(N)=O`, the inhibition of the nicotinamide effect is 1.27%.
As to `O=C(CCCO)N/N=C/c1cc(Br)ccc1O`, the inhibition of the nicotinamide effect is 25%.
With `O=C(OCc1ccc(Br)cc1)c1cccc(-c2nnc(-c3ccccc3)o2)c1`, the inhibition of the nicotinamide effect was 10.4%.
`Cc1ccc(CC(=O)Nc2ccc(OC(F)F)c(Cl)c2)cc1C`: the inhibition of the nicotinamide effect is 0.1%.
As to `COC(=O)c1ccccc1SC1CC(=O)N(c2cccc(C)c2)C1=O` (configuration not stated), the inhibition of the nicotinamide effect was -3.77%.
In the case of `Cc1cccc(CC(=O)N2CCN=C2SCc2ccc([N+](=O)[O-])cc2)c1` it was -1.98%; in that of `COc1ccccc1NC(=O)CCCc1c[nH]c2ccccc12`, -7.92%.
For the compound `CC(C)C(=O)N1CCN(CCN=CC2=C(O)CC(c3ccco3)CC2=O)CC1` (configuration not stated), the inhibition of the nicotinamide effect is -8.76%.
For the compound `CCOC(=O)NN1C(=O)c2ccccc2NC1c1cccc(O)c1` (configuration not stated), the inhibition of the nicotinamide effect is -1.57%.
Then `CNC(=S)N1CCN(c2ccccn2)CC1`, with 1.57%.
For `S=C1Nc2cc(Cl)ccc2Sc2ccccc21`, the inhibition of the nicotinamide effect is 2.87%.
In the case of `O=C1CC(c2ccccc2)CC(O)=C1C=NCCN1CCOCC1` (configuration not stated) it was 70.8% (active); in that of `O=C(O)C1CC(=O)N(Cc2cccnc2)C1` (configuration not stated), -1.28%; in that of `CCN(c1ccccc1)S(=O)(=O)c1ccc(N)cc1`, -3.49%.
Then `N#CCSc1nc2ccccc2c(=O)n1-c1ccccc1`, with -7.51%.
For `CCOc1ccccc1/C=c1\sc2nc(-c3ccco3)nn2c1=O`, the inhibition of the nicotinamide effect was 21.5%.
As for `CCCn1c(=O)c(-c2ccccc2)c(O)c2ccccc21`, the inhibition of the nicotinamide effect is 3.34%.
Regarding `Cc1ccc(S(=O)(=O)N(CC(=O)Nc2cccc([N+](=O)[O-])c2)Cc2ccc(Cl)cc2)cc1`, the inhibition of the nicotinamide effect is -5.04%.
In the case of `COc1ccc(/C=N/NC(=O)c2ccc(Cl)cc2)cc1COC(C)=O`, the inhibition of the nicotinamide effect was -4.25%.
Then `COc1ccc(NC(=O)COC(=O)c2ccc(NS(=O)(=O)/C=C/c3ccccc3)cc2)cc1`, with 3.99%; and `CC(C)Oc1c(Br)cc(Br)cc1/C=N/NC(N)=S`, with 0.87%; and `Cc1cc(C)c(NC(=S)N2CCCC2C(=O)O)c(C)c1` (configuration not stated), with -4.99%.
As for `O=C(Nc1cccc([N+](=O)[O-])c1)c1ccc2c(c1)OCO2`, the inhibition of the nicotinamide effect was -0.87%.
Then `CN(c1ccccc1)c1nc(N)c([N+](=O)[O-])c(NCc2ccco2)n1`, with 8.11%.

The values above are taken from PubChem BioAssay AID775 (SRMLSC, 2007).
